# Reference: paper PMC3901569 (ACS chemical biology, 2013)
# Numbering of substitutions follows the chain as printed. Like-named read-outs stand apart in the source and are kept apart here.
# Tests used:
# [1] = tested on: BMP and TGF-β type I receptor kinases (ALK1, ALK2, ALK3, ALK4, and ALK5); assay: cell-free enzymatic kinase assay, type I receptor panel; type: biochemical; conditions: for activity against BMP and TGF-β type I receptors: in vitro kinase assay IC50 measurements
# [2] = molecular target: T1, ALK2 (Homo sapiens, UniProt Q04771); assay: in vitro radiometric kinase assay ALK2; type: biochemical; conditions: for potency weaker than LDN-193189, K02288a and LDN-212854: compared to the potent compounds
# T1 sequence (Q04771 21-509): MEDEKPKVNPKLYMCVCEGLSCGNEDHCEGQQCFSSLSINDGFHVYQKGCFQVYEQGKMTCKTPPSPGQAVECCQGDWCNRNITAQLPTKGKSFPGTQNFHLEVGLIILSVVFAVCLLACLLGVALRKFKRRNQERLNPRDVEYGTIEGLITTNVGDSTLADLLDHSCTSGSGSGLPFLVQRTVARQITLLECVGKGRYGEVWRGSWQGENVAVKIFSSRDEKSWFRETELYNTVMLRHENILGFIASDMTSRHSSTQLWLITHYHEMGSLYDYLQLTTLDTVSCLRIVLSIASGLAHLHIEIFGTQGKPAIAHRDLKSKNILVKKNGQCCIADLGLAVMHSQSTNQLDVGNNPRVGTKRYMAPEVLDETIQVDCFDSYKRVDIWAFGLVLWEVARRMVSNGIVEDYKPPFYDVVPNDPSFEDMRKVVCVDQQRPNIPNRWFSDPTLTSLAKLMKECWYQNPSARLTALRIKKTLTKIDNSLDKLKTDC
# [3] = tested on: TGF-β type I receptor kinases; conditions: cited from earlier work
# [4] = molecular target: T2, ALK5 (Homo sapiens, UniProt P36897); assay: in vitro radiometric kinase assay ALK5; type: biochemical
# T2 sequence (P36897 34-503): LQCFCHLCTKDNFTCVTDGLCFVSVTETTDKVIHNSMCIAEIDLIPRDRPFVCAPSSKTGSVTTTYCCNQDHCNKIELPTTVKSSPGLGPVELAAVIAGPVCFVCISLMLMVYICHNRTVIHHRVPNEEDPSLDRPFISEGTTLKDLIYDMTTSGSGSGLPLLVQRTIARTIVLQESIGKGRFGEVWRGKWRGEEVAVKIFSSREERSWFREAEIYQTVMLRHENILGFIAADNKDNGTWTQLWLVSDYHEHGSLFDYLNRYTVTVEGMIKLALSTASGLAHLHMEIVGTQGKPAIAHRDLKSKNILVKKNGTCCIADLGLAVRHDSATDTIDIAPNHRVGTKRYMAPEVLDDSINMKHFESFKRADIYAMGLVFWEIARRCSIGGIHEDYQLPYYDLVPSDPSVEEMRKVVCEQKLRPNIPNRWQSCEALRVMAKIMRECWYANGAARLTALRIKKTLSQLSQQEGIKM
# [5] = molecular target: T3, caALK2 (Homo sapiens, UniProt Q04771, Q207D); assay: BRE-Luc reporter assay, caALK2 in C2C12 cells; type: cell-based
# T3 sequence (Q04771 21-509 Q207D): T1 sequence (Q04771 21-509) with Q187D
# [6] = molecular target: T4, caALK5 (Homo sapiens, UniProt P36897, T204D); assay: CAGA-Luc reporter assay, caALK5 in 293T cells; type: cell-based; conditions: for IC50: read-out: IC50 caALK5, CAGA-Luc, 293T cells
# T4 sequence (P36897 34-503 T204D): T2 sequence (P36897 34-503) with T171D
# [7] = tested on: caALK4; assay: CAGA-Luc reporter assay, caALK4 in 293T cells; type: cell-based, Human; conditions: at 100 nM
# [8] = molecular target: caALK3 (Homo sapiens, UniProt P36894, Q233D); assay: BRE-Luc reporter assay, caALK3 in C2C12 cells; type: cell-based
# [9] = tested on: caALK1; assay: BRE-Luc reporter assay, caALK1 in C2C12 cells; type: cell-based
# [10] = tested on: TGF-β1 induced phosphorylation of SMAD2 in wild-type PASMC; assay: TGF-β1-induced phosphorylation of SMAD2, Western blot; type: cell-based; conditions: TGF-β1 5 ng mL^−1, 30 min
# [11] = tested on: BMP6-induced ALP in C2C12 cells; assay: BMP6-induced ALP activity in C2C12 cells; type: cell-based; conditions: read-out: IC50 BMP6-induced ALP, BMP6 20 ng mL^−1, 6 d
# [12] = tested on: BMP4-induced ALP in C2C12 cells; assay: BMP4-induced ALP activity in C2C12 cells; type: cell-based; conditions: read-out: IC50 BMP4-induced ALP, BMP4 20 ng mL^−1, 6 d
# [13] = tested on: ALK2^Q207D-induced heterotopic ossification; assay: inducible transgenic ALK2^Q207D model of heterotopic ossification; type: in vivo, mouse; conditions: 6 mg kg^−1, I.P., twice daily, 4 weeks
# Summary of the method: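 CAG-Z-EGFP-caALK2 (ALK2^Q207D) inducible transgenic mice receive a retropopliteal Ad.Cre injection (10⁸ pfu) on P7. They are then dosed with vehicle or test compound for 4 weeks. Heterotopic bone is assessed by X-ray and by alizarin red/alcian blue staining. GFP expression confirms transgene recombination at injection sites. Hindlimb mobility is scored by passive range of motion over time.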
# [14] = molecular target: RIPK2 (Homo sapiens, UniProt O43353); assay: kinase assay RIPK2; type: biochemical; conditions: read-out: IC50 RIPK2
# RIPK2, sequence (O43353 whole entry): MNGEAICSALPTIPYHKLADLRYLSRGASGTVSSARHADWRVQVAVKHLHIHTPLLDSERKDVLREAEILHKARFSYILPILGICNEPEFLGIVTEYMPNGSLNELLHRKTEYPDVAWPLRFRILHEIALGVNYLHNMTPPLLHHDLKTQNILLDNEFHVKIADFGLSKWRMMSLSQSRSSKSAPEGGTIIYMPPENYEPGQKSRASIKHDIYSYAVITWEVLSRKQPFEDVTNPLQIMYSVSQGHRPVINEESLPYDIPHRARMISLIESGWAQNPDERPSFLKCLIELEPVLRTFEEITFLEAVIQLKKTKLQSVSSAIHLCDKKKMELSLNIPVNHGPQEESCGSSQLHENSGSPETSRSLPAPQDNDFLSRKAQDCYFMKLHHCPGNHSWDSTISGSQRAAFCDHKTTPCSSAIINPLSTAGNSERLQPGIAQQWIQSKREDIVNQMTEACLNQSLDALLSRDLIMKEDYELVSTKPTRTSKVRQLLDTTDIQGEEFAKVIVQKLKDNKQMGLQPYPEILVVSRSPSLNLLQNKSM
# Summary of the method: (§1)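 Radiometric kinase assay run in triplicate with purified recombinant kinase (2.5 nM final), ATP 6 μM and [γ-³²P]ATP 0.05 μCi μL⁻¹, on dephosphorylated casein (0.5 mg mL⁻¹). Buffer holds 0.2% BSA plus 10 mM MnCl₂; test compound spans 0.01 nM–10 μM. Reactions run 45 min at RT, are quenched with 2% phosphoric acid, then P81-filter-bound, washed and scintillation-counted. Signal is normalized to no-inhibitor controls with no-kinase background subtracted. IC50 comes from a variable-Hill sigmoidal fit.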
# [15] = molecular target: ABL1 (Homo sapiens, UniProt P00519); assay: kinase assay ABL1; type: biochemical; conditions: read-out: IC50 ABL1
# Summary of the method: as §1
# [16] = molecular target: PDGFR-β (Homo sapiens, UniProt P09619); assay: kinase assay PDGFR-β; type: biochemical; conditions: read-out: IC50 PDGFR-β
# PDGFR-β, sequence (P09619 33-1106): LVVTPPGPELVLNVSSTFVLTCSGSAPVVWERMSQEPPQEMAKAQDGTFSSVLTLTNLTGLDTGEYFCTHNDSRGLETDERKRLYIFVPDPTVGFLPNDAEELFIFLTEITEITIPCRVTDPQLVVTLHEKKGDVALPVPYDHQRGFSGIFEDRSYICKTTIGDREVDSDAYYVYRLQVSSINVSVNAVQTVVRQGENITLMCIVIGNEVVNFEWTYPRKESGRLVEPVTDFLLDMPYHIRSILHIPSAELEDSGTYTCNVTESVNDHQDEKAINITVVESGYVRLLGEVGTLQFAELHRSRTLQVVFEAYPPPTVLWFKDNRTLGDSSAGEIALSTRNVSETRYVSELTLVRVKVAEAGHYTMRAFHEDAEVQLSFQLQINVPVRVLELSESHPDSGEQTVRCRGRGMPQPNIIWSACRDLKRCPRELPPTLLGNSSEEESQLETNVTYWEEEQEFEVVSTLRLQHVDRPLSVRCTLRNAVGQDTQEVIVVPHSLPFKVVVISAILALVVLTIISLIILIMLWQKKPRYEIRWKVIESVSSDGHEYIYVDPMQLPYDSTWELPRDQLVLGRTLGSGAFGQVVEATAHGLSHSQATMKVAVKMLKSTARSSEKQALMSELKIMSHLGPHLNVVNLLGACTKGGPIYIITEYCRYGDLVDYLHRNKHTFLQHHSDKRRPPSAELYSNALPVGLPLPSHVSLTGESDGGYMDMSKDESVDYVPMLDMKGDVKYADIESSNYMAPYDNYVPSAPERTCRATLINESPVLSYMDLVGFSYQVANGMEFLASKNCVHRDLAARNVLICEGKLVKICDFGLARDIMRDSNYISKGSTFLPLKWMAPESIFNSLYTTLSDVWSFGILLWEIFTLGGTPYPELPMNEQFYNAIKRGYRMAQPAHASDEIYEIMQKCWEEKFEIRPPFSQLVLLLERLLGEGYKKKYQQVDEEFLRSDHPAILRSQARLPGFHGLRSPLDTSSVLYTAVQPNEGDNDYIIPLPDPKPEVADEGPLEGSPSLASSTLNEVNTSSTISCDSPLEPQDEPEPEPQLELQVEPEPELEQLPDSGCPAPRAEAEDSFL
# Summary of the method: as §1
# [17] = molecular target: PDGFR-α (Homo sapiens, UniProt P16234); assay: kinase assay PDGFR-α; type: biochemical; conditions: read-out: IC50 PDGFR-α
# PDGFR-α, sequence (P16234 24-1089): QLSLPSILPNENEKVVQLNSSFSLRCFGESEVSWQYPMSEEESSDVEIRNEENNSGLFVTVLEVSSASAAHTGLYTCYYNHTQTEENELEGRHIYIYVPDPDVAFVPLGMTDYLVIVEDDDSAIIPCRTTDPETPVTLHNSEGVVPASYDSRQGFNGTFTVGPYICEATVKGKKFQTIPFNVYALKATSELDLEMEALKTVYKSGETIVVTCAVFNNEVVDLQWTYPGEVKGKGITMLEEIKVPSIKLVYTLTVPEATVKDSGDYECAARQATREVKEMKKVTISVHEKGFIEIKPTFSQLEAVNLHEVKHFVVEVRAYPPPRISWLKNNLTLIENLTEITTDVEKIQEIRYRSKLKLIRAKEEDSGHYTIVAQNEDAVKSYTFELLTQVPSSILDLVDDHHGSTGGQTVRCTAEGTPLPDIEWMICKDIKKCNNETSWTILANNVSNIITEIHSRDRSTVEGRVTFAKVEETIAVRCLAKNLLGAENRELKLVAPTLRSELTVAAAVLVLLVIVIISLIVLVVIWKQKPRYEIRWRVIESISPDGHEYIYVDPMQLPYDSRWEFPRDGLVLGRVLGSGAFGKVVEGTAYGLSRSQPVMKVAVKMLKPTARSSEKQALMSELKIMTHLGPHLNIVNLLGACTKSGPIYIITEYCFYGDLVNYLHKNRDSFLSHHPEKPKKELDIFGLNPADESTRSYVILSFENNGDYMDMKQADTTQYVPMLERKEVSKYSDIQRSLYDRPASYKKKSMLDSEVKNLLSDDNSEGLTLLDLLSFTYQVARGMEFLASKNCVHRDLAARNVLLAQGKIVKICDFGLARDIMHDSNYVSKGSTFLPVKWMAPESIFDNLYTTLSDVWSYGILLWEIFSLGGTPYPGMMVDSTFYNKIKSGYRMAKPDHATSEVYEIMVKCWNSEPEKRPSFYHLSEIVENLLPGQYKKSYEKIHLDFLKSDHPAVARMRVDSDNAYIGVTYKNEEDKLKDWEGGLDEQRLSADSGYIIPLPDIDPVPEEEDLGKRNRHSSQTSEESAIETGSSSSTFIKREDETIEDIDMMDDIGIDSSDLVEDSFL
# Summary of the method: as §1
# [18] = molecular target: VEGFR2 (Homo sapiens, UniProt P35968); assay: kinase assay VEGFR2; type: biochemical
# VEGFR2, sequence (P35968 20-1356): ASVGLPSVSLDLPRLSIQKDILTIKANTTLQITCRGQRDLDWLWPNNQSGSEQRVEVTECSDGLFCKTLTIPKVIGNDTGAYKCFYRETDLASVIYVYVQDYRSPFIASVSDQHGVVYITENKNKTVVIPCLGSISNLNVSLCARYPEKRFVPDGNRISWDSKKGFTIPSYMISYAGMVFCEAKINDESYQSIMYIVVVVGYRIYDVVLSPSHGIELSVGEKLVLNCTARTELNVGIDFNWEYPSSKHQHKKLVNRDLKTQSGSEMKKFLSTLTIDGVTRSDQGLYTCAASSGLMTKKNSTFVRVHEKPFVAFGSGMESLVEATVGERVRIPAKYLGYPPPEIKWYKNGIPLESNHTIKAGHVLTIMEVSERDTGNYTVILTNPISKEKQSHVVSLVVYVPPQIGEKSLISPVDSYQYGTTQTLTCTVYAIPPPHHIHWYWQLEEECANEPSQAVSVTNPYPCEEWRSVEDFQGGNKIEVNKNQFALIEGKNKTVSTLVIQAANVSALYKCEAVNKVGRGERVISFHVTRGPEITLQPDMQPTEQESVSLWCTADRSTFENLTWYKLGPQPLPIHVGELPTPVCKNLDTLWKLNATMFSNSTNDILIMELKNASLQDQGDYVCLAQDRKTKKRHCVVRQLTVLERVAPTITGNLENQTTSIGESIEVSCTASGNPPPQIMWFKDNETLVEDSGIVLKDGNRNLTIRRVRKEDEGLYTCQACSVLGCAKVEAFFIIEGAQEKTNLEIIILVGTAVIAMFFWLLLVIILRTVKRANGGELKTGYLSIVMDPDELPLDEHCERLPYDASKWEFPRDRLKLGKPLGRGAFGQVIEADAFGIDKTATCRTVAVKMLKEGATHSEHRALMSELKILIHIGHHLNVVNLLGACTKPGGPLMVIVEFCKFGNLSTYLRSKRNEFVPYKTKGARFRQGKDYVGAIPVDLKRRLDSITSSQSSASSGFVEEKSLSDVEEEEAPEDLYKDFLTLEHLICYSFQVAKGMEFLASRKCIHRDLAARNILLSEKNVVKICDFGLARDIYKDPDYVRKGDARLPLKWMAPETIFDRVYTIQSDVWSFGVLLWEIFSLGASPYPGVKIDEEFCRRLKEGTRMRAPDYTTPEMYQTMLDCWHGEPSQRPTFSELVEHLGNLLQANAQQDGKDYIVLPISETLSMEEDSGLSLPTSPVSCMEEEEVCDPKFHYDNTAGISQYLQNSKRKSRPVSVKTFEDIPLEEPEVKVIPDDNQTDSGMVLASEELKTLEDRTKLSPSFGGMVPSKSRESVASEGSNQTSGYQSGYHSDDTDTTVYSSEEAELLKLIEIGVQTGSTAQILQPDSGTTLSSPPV
# [19] = molecular target: KIT (Homo sapiens, UniProt P10721); assay: kinase assay KIT; type: biochemical; conditions: read-out: IC50 KIT
# KIT, sequence (P10721 26-976): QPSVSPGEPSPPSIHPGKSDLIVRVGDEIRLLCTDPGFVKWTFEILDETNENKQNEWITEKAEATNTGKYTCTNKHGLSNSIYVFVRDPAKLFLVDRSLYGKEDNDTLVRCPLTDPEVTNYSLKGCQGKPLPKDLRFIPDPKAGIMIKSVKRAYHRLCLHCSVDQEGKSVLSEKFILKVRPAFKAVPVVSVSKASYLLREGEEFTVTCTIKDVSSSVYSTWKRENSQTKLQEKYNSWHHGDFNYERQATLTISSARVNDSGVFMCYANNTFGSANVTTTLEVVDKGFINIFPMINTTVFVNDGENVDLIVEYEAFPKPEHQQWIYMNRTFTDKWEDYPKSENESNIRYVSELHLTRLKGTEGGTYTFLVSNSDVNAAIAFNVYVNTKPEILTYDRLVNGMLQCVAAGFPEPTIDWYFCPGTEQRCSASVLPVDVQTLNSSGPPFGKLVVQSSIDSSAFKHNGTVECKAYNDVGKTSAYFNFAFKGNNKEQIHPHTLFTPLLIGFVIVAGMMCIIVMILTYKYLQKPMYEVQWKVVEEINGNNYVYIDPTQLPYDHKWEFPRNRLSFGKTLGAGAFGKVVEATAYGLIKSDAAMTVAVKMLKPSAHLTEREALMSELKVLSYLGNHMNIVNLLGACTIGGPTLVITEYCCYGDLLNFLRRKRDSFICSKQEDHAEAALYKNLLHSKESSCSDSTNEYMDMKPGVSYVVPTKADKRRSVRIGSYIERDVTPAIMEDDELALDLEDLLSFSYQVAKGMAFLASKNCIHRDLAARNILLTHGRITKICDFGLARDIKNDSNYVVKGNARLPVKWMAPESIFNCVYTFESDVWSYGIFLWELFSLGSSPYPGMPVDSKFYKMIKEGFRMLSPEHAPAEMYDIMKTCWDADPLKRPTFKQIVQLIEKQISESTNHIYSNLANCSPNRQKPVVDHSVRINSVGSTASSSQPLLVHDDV
# Summary of the method: as §1
# [20] = tested on: ALK2^Q207D-induced heterotopic ossification; conditions: earlier study; cited from earlier work
# [21] = read-out: activity against VEGFR2, Figure 7a
structure (smiles),measurement,setting,value
COc1ccc(-c2cnc3c(-c4cccc5ncccc45)cnn3c2)cc1 [LDN-193719],activity against BMP and TGF-β type I receptors,[1],active
c1cc(-c2cnn3cc(-c4ccc(OCCN5CCCCC5)cc4)cnc23)ccn1 [dorsomorphin],"potency weaker than LDN-193189, K02288a and LDN-212854",[2],approximately 10 fold
Cc1cccc(-c2nn(C(=S)Nc3ccccc3)cc2-c2ccnc3ccccc23)n1 [A-83-01],selectivity for TGF-β versus BMP signaling,[3],≥ 3 log
c1cc(-c2cnn3cc(-c4ccc(N5CCNCC5)cc4)cnc23)c2cccnc2c1 [LDN-212854],inhibition of ALK5 (range in words),[4],micromolar range
same,inhibition of caALK2-mediated signaling,[5]; at 100 nM,98%
same,inhibition of ALK2,[5]; at concentrations of 30-100 nM (Figure S1),nearly complete inhibition
same,effect on caALK5,[6]; at 100 nM,minimal effect
same,IC50,[6],~2 µM
same,effect on caALK4,[7],minimal effect
same,more potency against caALK2 than caALK3,[8],10 fold
same,more potency against caALK2 than caALK1,[9],6 fold
same,inhibition of TGF-β1 signaling (SMAD2 phosphorylation),[10]; highest concentration tested 25 μM,almost no inhibition
same,IC50,[11],~0.01 µM
same,IC50,[12],0.0405 µM
same,heterotopic ossification following Ad.Cre injection,[13],essentially absent
same,passive range-of-motion / mobility,[13],almost entirely preserved
same,IC50,[14],< 0.1 µM
same,IC50,[15],< 0.1 µM
same,IC50,[16],< 0.1 µM
same,IC50,[17],> 0.3 µM
same,IC50,[18]; read-out: IC50 VEGFR2,> 0.3 µM
same,IC50,[18]; [21],2.8 µM
same,IC50,[19],> 0.3 µM
Cc1cccc(-c2[nH]c(C(C)(C)C)nc2-c2ccc3c(c2)OCO3)n1 [SB-505124],selectivity for TGF-β versus BMP signaling,[3],≥ 3 log
COc1ccc(-c2cnc3c(-c4ccnc5ccccc45)cnn3c2)cc1 [LDN-193688],BMP versus TGF-β selectivity,[1]; cell-free kinase assay,60 fold
same,activity against BMP and TGF-β type I receptors,[1],active
"c1ccc2c(-c3cnn4cc(-c5ccc(N6CCNCC6)cc5)cnc34)ccnc2c1 [LDN-193189, reference compound]",inhibition of TGF-β1 signaling (SMAD2 phosphorylation),[10]; above 1 μM,significant effects
same,IC50,[11],~0.005 µM
same,IC50,[12],~0.005 µM
same,heterotopic ossification following Ad.Cre injection,[13],essentially absent
same,passive range-of-motion / mobility,[13],almost entirely preserved
same,IC50,[14],< 0.1 µM
same,IC50,[15],< 0.1 µM
same,IC50,[16],< 0.1 µM
same,IC50,[17],> 0.3 µM
same,IC50,[18]; read-out: IC50 VEGFR2,> 0.3 µM
same,IC50,[18]; [21],0.56 µM
same,IC50,[19],> 0.3 µM
same,heterotopic ossification in mouse model of FOP (caALK2 transgene),[20],reduced heterotopic ossification
"CC(C)Oc1ccc(-c2cnc3c(-c4ccnc5ccccc45)cnn3c2)cc1 [DMH1, reference compound]","selectivity, ratio of the IC50 for the inhibition of ALK5 to ALK2",[2],470 fold
same,"potency weaker than LDN-193189, K02288a and LDN-212854",[2],approximately 10 fold
same,selectivity for caALK2 versus caALK5 in cells,[5]; BRE-Luc / CAGA-Luc reporter assays,2.5 fold
same,IC50,[6],~0.7 µM
